As usually defined, the IC50 is the midpoint of a concentration-inhibition curve. Lower therefore signals inhibition by little substance. A word on the pIC50: it is the IC50 on a negative log10 scale, so that one unit is a factor of ten.

The record followed here is ChEMBL document CHEMBL3085702, “Synthesis and biological evaluation of 3-(trimethoxyphenyl)-2(3H)-thiazole thiones as combretastatin analogs” (Eur J Med Chem, 2013).

Converted amounts (≈) assume the structure as drawn. The source made the active and inactive calls. No cut-off for these calls is given here. Some results are limits rather than exact numbers.

Assay [1] deals with MCF7. The experiment in a line: Cytotoxicity against human MCF7 cells after 48 hrs by MTT assay. The format is functional, cell-based. Conditions: MCF7, 48 h. Summed up: (§1)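 Log-phase cells harvested by trypsinization, seeded 24 h, then exposed to a range of compound concentrations for 48 h; etoposide positive and DMSO negative controls, final DMSO below 2%. Cells kept at 37 °C, 5% CO2, humidified. MTT formazan absorbance read; % inhibition = (Abs control − Abs treated)/Abs control × 100; IC50 from concentration–response curves by regression.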
In general terms: Formazan colour is commonly taken as a measure of viable cells.

Assay [2] has as its system T47D. The assay is described as follows: Cytotoxicity against human T47D cells after 48 hrs by MTT assay. The format is functional, cell-based. Summed up: as §1
For the next assay, the system named is MDA-MB-231. The experiment in a line: Cytotoxicity against human MDA-MB-231 cells after 48 hrs by MTT assay. The format is functional, cell-based. The conditions noted are these: MDA-MB-231, 48 h. Summed up: as §1
Assay [3] has as its system T47D. The experiment in a line: Induction of apoptosis in human T47D cells at IC50 after 24 hrs by acridine orange/ethidium bromide staining test. Type of assay: functional, cell-based.
Assay [4] deals with MCF7. The assay is described as follows: Induction of apoptosis in human MCF7 cells assessed as viable cells at IC50 using annexin V-PE/7-AAD double staining by flow cytometry (reference value: 95%). The format is functional. In general terms: A flow cytometer gives signals particle by particle.
The test system of assay [5] is MCF7. The assay is described as follows: Induction of apoptosis in human MCF7 cells assessed as early apoptotic cells at IC50 using annexin V-PE/7-AAD double staining by flow cytometry (reference value: 4.88%). The format is functional.
Assay [6] deals with MCF7. The experiment in a line: Induction of apoptosis in human MCF7 cells at IC50 after 24 hrs by acridine orange/ethidium bromide staining test. Type of assay: functional, cell-based.
Assay [7] relates to MRC5. The experiment in a line: Cytotoxicity against human MRC5 cells after 48 hrs by MTT assay. The format is cell-based. Conditions: MRC5, 48 h. Summed up: as §1
Assay [8] deals with MCF7. The assay is described as follows: Induction of apoptosis in human MCF7 cells assessed as necrotic cells at IC50 using annexin V-PE/7-AAD double staining by flow cytometry (reference value: 0%). The format is functional.
Assay [9] deals with MCF7. The experiment in a line: Induction of apoptosis in human MCF7 cells assessed as late apoptotic cells at IC50 using annexin V-PE/7-AAD double staining by flow cytometry (reference value: 0.12%). The format is functional.
Assay [10] relates to MRC5. The experiment in a line: Selectivity index, ratio of IC50 for human MRC5 cells to IC50 for human T47D cells. Type of assay: functional. Summed up:
(§2)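 Ratio of IC50 in non-tumoral MRC-5 cells to IC50 in the cancer line, both from the 48 h MTT assay.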

For assay [11], the system named is MRC5. The experiment in a line: Selectivity index, ratio of IC50 for human MRC5 cells to IC50 for human MDA-MB-231 cells. The format is functional. An outline of the steps:
as §2

For the next assay, the species on record is Ovis aries. The experiment in a line: Inhibition of sheep brain tubulin polymerization assessed as reduction of microtubule assembly.
The subject of assay [12] is MCF7. The experiment in a line: Selectivity index, ratio of IC50 for human MRC5 cells to IC50 for human MCF7 cells. The format is functional. An outline of the steps:
as §2

A short description of assay [13]: Inhibition of sheep brain tubulin polymerization assessed as reduction of microtubule assembly after 30 mins by UV-visible spectrophotometry.

`COc1ccc(-n2c(-c3ccccc3)csc2=S)cc1`: the IC50 in the assay on MCF7 [1] came out at 88.5 µg/mL (≈ 296 µM); in the assay with T47D [2] it was 23.2 µg/mL (≈ 77.5 µM); in the assay with MDA-MB-231, 36.8 µg/mL (≈ 123 µM).
With `COc1cc(-n2c(-c3ccc(Cl)cc3Cl)csc2=S)cc(OC)c1OC`, the IC50 in the assay on MCF7 [1] was determined as 23.6 µg/mL (≈ 55.1 µM); with T47D [2], 43.4 µg/mL (≈ 101 µM); in the assay with MDA-MB-231 it was 49 µg/mL (≈ 114 µM).
Take `COc1cc(-n2c(-c3ccc(O)cc3)csc2=S)cc(OC)c1OC`: the IC50 in the assay with MCF7 [1] turned out to be 35.1 µg/mL (≈ 93.5 µM); with T47D [2] it was 26.4 µg/mL (≈ 70.3 µM); with MDA-MB-231, 22.9 µg/mL (≈ 61 µM).
Regarding `COc1cc(-n2c(-c3ccccc3)csc2=S)cc(OC)c1OC`, the IC50 in the assay on MCF7 [1] is more than 100 µg/mL; with T47D [2], 31.6 µg/mL (≈ 87.9 µM); in the assay on MDA-MB-231, 52 µg/mL (≈ 145 µM).
Consider `COc1ccc(-c2csc(=S)n2-c2cc(OC)c(OC)c(OC)c2)cc1`, for which the IC50 was more than 100 µg/mL with MCF7 [1], more than 100 µg/mL in the assay with T47D [2] and 53.8 µg/mL (≈ 138 µM) in the assay on MDA-MB-231.
On to `COc1cc(-n2c(-c3ccc(Cl)cc3)csc2=S)cc(OC)c1OC`, for which the IC50 in the assay on MCF7 [1], in the assay with T47D [2] and in the assay with MDA-MB-231 was more than 100 µg/mL each time.
For `COc1cc(-n2c(-c3ccc(F)cc3)csc2=S)cc(OC)c1OC`, the figures for the IC50 in the assay on MCF7 [1], with T47D [2] and in the assay with MDA-MB-231 were 38.5 µg/mL (≈ 102 µM), 38.9 µg/mL (≈ 103 µM) and 19.5 µg/mL (≈ 51.7 µM), respectively.
The like results for `COc1cc(-n2c(-c3ccc(-c4ccccc4)cc3)csc2=S)cc(OC)c1OC` were, in that order, 45.3 µg/mL (≈ 104 µM), more than 100 µg/mL and more than 100 µg/mL.
On the same counts, the results for `COc1ccc(-n2c(-c3ccccc3)csc2=S)cc1OC` are 17.6 µg/mL (≈ 53.4 µM), 33.1 µg/mL (≈ 100 µM) and 19.1 µg/mL (≈ 58 µM).
Take `COc1cc(N2C(=S)SCC2(O)c2ccc(Br)cc2)cc(OC)c1OC` (racemic): the results for the IC50 with MCF7 [1], with T47D [2] and in the assay on MDA-MB-231 were 16.5 µg/mL (≈ 36.2 µM), 16.3 µg/mL (≈ 35.7 µM) and 15.1 µg/mL (≈ 33.1 µM), respectively.
Turning to `COc1cc(-n2c(-c3ccc(O)c(O)c3)csc2=S)cc(OC)c1OC`, the IC50 in the assay on MCF7 [1] was more than 100 µg/mL; in the assay on T47D [2], 24.9 µg/mL (≈ 63.6 µM); in the assay on MDA-MB-231 it was 29.8 µg/mL (≈ 76.1 µM).
`COc1cc(N2C(=S)SCC2(O)c2ccc(Cl)cc2Cl)cc(OC)c1OC` (racemic): the outcome with T47D [3] and in the assay with MCF7 [6] was Active. For the same compound, the Activity in the assay on MCF7 [4] stood at 48.32%; in the assay on MCF7 [5], 51.67%; in the assay on MCF7 [8], 0%; in the assay on MCF7 [9], 0.02%. In addition, the IC50 was 9.6 µg/mL (≈ 21.5 µM) in the assay on MCF7 [1], 16.9 µg/mL (≈ 37.9 µM) with T47D [2], 14.5 µg/mL (≈ 32.5 µM) in the assay with MDA-MB-231 and 47.3 µg/mL (≈ 106 µM) with MRC5 [7].
On to `COc1cc(-n2c(-c3ccc(Br)cc3)csc2=S)cc(OC)c1OC`, for which the results for the IC50 in the assay on MCF7 [1], in the assay with T47D [2] and in the assay with MDA-MB-231 were more than 100 µg/mL, more than 100 µg/mL and 58 µg/mL (≈ 132 µM), respectively.
Consider `COc1ccc(C(=O)CSC(=S)Nc2cc(OC)c(OC)c(OC)c2)cc1`, for which the figures for the IC50 in the assay with MCF7 [1], in the assay on T47D [2] and with MDA-MB-231 were 18.6 µg/mL (≈ 45.6 µM), 29.9 µg/mL (≈ 73.4 µM) and 16.4 µg/mL (≈ 40.2 µM), respectively.
With `COc1cc([C@@H]2c3cc4c(cc3[C@@H](O[C@@H]3O[C@@H]5CO[C@@H](C)O[C@H]5[C@H](O)[C@H]3O)[C@H]3COC(=O)[C@H]23)OCO4)cc(OC)c1O` [ETOPOSIDE], the Activity in the assay with MCF7 [4] turned out to be 83.39%; in the assay with MCF7 [5] it was 16.6%; in the assay on MCF7 [8], 0%; in the assay with MCF7 [9] it was 0.01%. Also, the results for the IC50 with MCF7 [1], with T47D [2] and with MDA-MB-231 were 9.4 µg/mL (≈ 16 µM), 8.2 µg/mL (≈ 13.9 µM) and 7.2 µg/mL (≈ 12.2 µM), respectively.
Consider `COc1cc(-n2c(-c3ccc(C)cc3)csc2=S)cc(OC)c1OC`, for which the outcome in the assay on T47D [3] and in the assay with MCF7 [6] was Active. Further, the Activity with MCF7 [4] stood at 33.24%; with MCF7 [5] it was 66.47%; in the assay with MCF7 [8], 0.02%; in the assay with MCF7 [9], 0.26%. The half-maximal inhibitory concentration (IC50) was 19.7 µg/mL (≈ 52.7 µM) in the assay on MCF7 [1], 16.3 µg/mL (≈ 43.6 µM) in the assay on T47D [2], 11.8 µg/mL (≈ 31.6 µM) with MDA-MB-231 and more than 100 µg/mL with MRC5 [7]. In addition, the “Ratio IC50” value in the assay on MRC5 [10], in the assay on MRC5 [11] and with MCF7 [12] was more than 5 each time. In addition, the inhibition result in the assay filed under Ovis aries is “Dose-dependent effect”. Moreover, the pIC50 in assay [13] was 4.14.
